In ChEMBL document CHEMBL4052637, “Discovery and Characterization of R/S-N-3-Cyanophenyl-N'-(6-tert-butoxycarbonylamino-3,4-dihydro-2,2-dimethyl-2H-1-benzopyran-4-yl)urea, a New Histone Deacetylase Class III Inhibitor Exerting Antiproliferative Activity against Cancer Cell Lines” (J Med Chem, 2017):
Activity calls are given as the source filed them. The rule behind the calls is not given here.

Assays:
[1] = tested on: KB-HU; assay: Antiproliferative activity against human KB-HU cells overexpressing ribonucleotide reductase subunit 2 after 72 hrs by MTT assay; type: functional, cell-based
Procedure, shortened: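 MTT assay: cells in RPMI 1640 with 10% heat-inactivated FCS at 37 °C and 5% CO2 were seeded 24 h before treatment. They were exposed 72 h to compound at 0.01–100 μM, with DMSO as solvent.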

[2] = target: T1, NAD-dependent protein deacetylase sirtuin-1 (Homo sapiens, UniProt Q96EB6); assay: Inhibition of N-terminal His-tagged recombinant human SIRT-1 expressed in Escherichia coli using Fluor-de-Lys-SIRT1 as substrate after 15 mins by fluorescence assay
T1 sequence (Q96EB6 whole entry): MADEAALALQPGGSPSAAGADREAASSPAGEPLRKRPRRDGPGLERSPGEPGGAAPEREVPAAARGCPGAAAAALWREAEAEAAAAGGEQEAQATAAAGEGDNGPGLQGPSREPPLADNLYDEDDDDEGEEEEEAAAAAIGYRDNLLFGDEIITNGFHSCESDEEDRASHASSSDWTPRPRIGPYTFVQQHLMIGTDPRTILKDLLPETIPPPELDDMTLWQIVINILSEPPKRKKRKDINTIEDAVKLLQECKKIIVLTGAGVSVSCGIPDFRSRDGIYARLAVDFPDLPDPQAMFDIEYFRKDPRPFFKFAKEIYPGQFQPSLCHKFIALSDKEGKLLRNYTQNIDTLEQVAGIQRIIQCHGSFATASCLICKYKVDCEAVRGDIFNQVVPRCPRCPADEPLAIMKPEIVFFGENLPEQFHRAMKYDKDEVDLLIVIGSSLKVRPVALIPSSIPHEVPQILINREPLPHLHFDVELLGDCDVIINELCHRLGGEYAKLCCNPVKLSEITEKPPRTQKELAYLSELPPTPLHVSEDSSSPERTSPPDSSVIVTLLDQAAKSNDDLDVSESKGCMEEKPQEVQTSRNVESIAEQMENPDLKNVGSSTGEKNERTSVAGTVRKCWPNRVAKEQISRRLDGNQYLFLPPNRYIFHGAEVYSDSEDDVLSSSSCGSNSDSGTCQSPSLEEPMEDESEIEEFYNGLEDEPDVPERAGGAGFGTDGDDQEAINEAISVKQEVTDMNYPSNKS

[3] = target: T2, NAD-dependent protein deacetylase sirtuin-2 (Homo sapiens) (UniProt Q8IXJ6); assay: Inhibition of SIRT2 in human Hs683 cells assessed as increase of alpha-tubulin acetylation after 8 hrs by Western blotting method; type: cell-based
T2 sequence (whole entry): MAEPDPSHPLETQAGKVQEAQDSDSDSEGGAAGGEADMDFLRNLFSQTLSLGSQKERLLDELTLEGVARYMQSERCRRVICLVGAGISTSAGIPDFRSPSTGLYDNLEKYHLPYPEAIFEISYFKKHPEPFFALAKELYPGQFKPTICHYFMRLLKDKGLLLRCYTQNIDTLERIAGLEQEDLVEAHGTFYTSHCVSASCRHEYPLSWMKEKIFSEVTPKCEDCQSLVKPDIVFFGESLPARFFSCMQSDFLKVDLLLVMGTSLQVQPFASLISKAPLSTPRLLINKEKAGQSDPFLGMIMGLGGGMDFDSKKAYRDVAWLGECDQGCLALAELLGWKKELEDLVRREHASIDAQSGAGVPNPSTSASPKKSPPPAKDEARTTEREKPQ

[4] = target: T3, NAD-dependent protein deacetylase sirtuin-1 (Homo sapiens) (UniProt Q96EB6); assay: Inhibition of SIRT1 in human U373 cells assessed as increase of histone H4 acetylation after 8 hrs by Western blotting method; type: cell-based
T3 sequence (whole entry): T1 sequence (Q96EB6 whole entry)

[5] = target: T3, NAD-dependent protein deacetylase sirtuin-1 (Homo sapiens); assay: Inhibition of SIRT1 in human Hs683 cells assessed as increase of histone H4 acetylation at 10 to 25 after 8 to 24 hrs by Western blotting method; type: cell-based
[6] = tested on: U-373MG ATCC; assay: Antitumor activity against CM-Dil fluorescent dye labeled human U373 cells xenografted in zebrafish embryo at 5 to 10 uM preincubated with tumor for 30 to 36 hrs followed by tumor implantation in zebra fish yolk sac measured after 72 hrs by fluorescence microscopy; type: functional, cell-based
Procedure, shortened: (§1)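 Cells were pretreated in vitro at 5 or 10 μM for 30 or 36 h and labeled with CM-DiI 2 h before injection. Then 100–200 cells were injected into the yolk sac of wild-type zebrafish 48 h post-fertilization, anesthetized in 0.02% tricaine. Embryos were kept 72 h at 28.5 °C in Danieau solution with 0.003% phenylthiourea, and fluorescence was quantified in eight fish per condition.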

[7] = tested on: Hs 683; assay: Cytostatic activity against human Hs683 cells at 10 uM after 72 hrs by quantitative videomicroscopy relative to control; type: functional
Procedure, shortened: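 Cells were grown in 25 cm2 flasks, and phase-contrast images were recorded every 4 min over 72 h, in triplicate. Global growth is cell count on the last image divided by cell count on the first, at 24, 48 and 72 h. The GGR index is treated GG divided by control GG.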

[8] = Induction of apoptosis in human U373 cells at 10 uM after 72 hrs by TUNEL method relative to control; type: functional, U-373MG ATCC
[9] = Potency index, ratio of sirtinol IC50 to test compound IC50 for human U373 cells; type: functional, U-373MG ATCC
[10] = tested on: Hs 683; assay: Cell cycle arrest in human Hs683 cells assessed as accumulation at sub-G1 phase at IC50 for MTT assay after 24 to 48 hrs by propidium iodide staining-based flow cytometry; type: functional
Procedure, shortened: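 Cells were exposed to compound at the IC50 for each line from the 72 h MTT assay, or to a reference HDAC inhibitor at 2 μM. Cell cycle distribution was analyzed after 24 and 48 h. Results are mean ± SD of three independent experiments, with p values against control cells.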

[11] = tested on: Hs 683; assay: Antitumor activity against CM-Dil fluorescent dye labeled human Hs683 cells xenografted in zebrafish embryo at 10 uM preincubated with tumor for 36 hrs followed by tumor implantation in zebra fish yolk sac measured after 72 hrs by fluorescence microscopy; type: functional, cell-based; procedure, shortened: as §1
[12] = tested on: EKVX; assay: Growth inhibition of human EKVX cells after 48 hrs by SRB assay; type: functional
[13] = tested on: COLO 205; assay: Growth inhibition of human COLO205 cells after 48 hrs by SRB assay; type: functional; conditions: COLO 205, 48 h
[14] = tested on: SNB-19; assay: Growth inhibition of human SNB19 cells after 48 hrs by SRB assay; type: functional; conditions: SNB-19, 48 h
[15] = tested on: U-251; assay: Growth inhibition of human U251 cells after 48 hrs by SRB assay; type: functional; conditions: U-251, 48 h
[16] = tested on: OVCAR-3; assay: Growth inhibition of human OVCAR3 cells after 48 hrs by SRB assay; type: functional; conditions: OVCAR-3, 48 h
[17] = tested on: UO-31; assay: Growth inhibition of human UO31 cells after 48 hrs by SRB assay; type: functional; conditions: UO-31, 48 h

CC(C)(C)OC(=O)Nc1ccc2c(c1)C(NC(=O)Nc1cccc(C#N)c1)CC(C)(C)O2 (configuration not stated)
Activity [1]: Active
IC50 [2]: 6.2 µM
inhibition [3]: Dose-dependent effect
inhibition [4]: Dose-dependent effect
inhibition [5]: Active
Activity [6]: Active
Activity [7]: >=50%
Activity [8]: <10%
Ratio IC50 [9]: 6
Activity [10]: inactive
Activity [11]: Active
GI50 [12]: 0.562 µM
GI50 [13]: 3.55 µM
GI50 [14]: 3.72 µM
GI50 [15]: 1.48 µM
GI50 [16]: 2.29 µM
GI50 [17]: 4.27 µM
